In ChEMBL document CHEMBL1124782, “DNA binding by antitumor anthracene derivatives” (J Med Chem, 1990):

Tests used:
Nucleic Acid [1] = experiment: Apparent binding constant (McGhee-von Hippel) was determined by using spectrophotometric titration; type: nucleic-acid assay; settings: Bos taurus
Method in brief: (§1)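 Calf thymus DNA (<3% protein) titrated by UV-visible absorbance in 0.1 M NaCl, 0.01 M sodium phosphate, 0.001 M EDTA, pH 7.0. Drug stock about 2×10^-4 M. DNA prepared fresh at 5×10^-4 M (base pairs) for each titration. Free and bound drug extinction coefficients came from Beer's law plots. Bound/free data were fitted by McGhee-von Hippel equations or by a cubic spline derivative analysis.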

Nucleic Acid [2] = experiment: (§2) delta Tm value is the difference between Tm(melting temperature) for calf thymus DNA with drug and without drug(Tm = 71 degree C for DNA alone); type: nucleic-acid assay; settings: Bos taurus
[3] = pKa value for amino group in the compound; type: physicochemical
Method in brief: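 0.2 mmol of compound, as free base or dihydrochloride, was dissolved in 0.0392 N HCl to give 1 mequiv acid beyond full protonation of the amino groups. The solution was stirred and titrated with 0.0242 N NaOH with pH monitoring. Macroscopic pKa was read at 0.5 equiv base per functional group. Poorly soluble material was titrated in very dilute solution.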

Nucleic Acid [4] = experiment: Cubic spline relative binding strength was determined by using spectrophotometric titration; type: nucleic-acid assay; settings: Bos taurus; method in brief: as §1
Nucleic Acid [5] = experiment: as §2; type: functional; settings: Bos taurus

K app (Nucleic Acid [1]) [µM⁻¹] | ΔTm (Nucleic Acid [2]) [°C] | pKa ([3]; read-out: pKa1) | pKa ([3]; read-out: pKa2) | pKa ([3]; read-out: pKa3) | pKa ([3]; read-out: pKa4) | Relative binding (Nucleic Acid [4]) | pKa [3] | SMILES | ΔTm (Nucleic Acid [5]) [°C]
0.1 | 12 | 3.9 | 5.35 | 8.4 | 9.4 | 0.75 | – | CN(C)CCNCc1c2ccccc2c(CNCCN(C)C)c2ccccc12 | –
8.29 | > 20 | – | – | – | – | 1.08 | – | CN1CCN=C1/C=C/c1c2ccccc2c(/C=C/C2=NCCN2)c2ccccc12 | –
– | – | 3.1 | 4.2 | 8.45 | 9.45 | – | – | CN(C)CCN(C)Cc1c2ccccc2c(CN(C)CCN(C)C)c2ccccc12 | 1
0.27 | 14 | – | – | – | – | 0.75 | – | NCCNCc1c2ccccc2c(CNCCN)c2ccccc12 | –
0.0605 | 16 | 2.4 | 3 | 5.2 | 9.15 | 0.75 | – | CCN1CCCC(NCc2c3ccccc3c(CNC3CCCN(CC)C3)c3ccccc23)C1 (stereo not given) | –
– | – | – | – | – | – | – | – | CC(C)N(CCNCc1c2ccccc2c(CNCCN(C(C)C)C(C)C)c2ccccc12)C(C)C | 9
– | – | – | – | – | – | – | – | CNCCN(C)Cc1c2ccccc2c(CN(C)CCNC)c2ccccc12 | 3
– | – | 3.85 | 6.3 | 7.5 | 8.5 | – | – | c1ccc2c(CNCCN3CCOCC3)c3ccccc3c(CNCCN3CCOCC3)c2c1 | 5
0.0532 | 13 | – | – | – | – | 0.84 | 8 | OCCCCCNCc1c2ccccc2c(CNCCCCCO)c2ccccc12 | –

SMILES | K app (Nucleic Acid [1]) [µM⁻¹] | ΔTm (Nucleic Acid [2]) [°C] | pKa ([3]; read-out: pKa1) | pKa ([3]; read-out: pKa2) | pKa ([3]; read-out: pKa3) | pKa ([3]; read-out: pKa4) | Relative binding (Nucleic Acid [4]) | pKa [3] | ΔTm (Nucleic Acid [5]) [°C]
C(=N\NC1=NCCN1)/c1c2ccccc2c(/C=N/NC2=NCCN2)c2ccccc12 [BISANTRENE] | 9.03 | 19 | 6.8 | – | – | – | 1.03 | – | –
